Experimental findings from ChEMBL document CHEMBL4190170, “Improved Antiviral Activity of a Polyamide Against High-Risk Human Papillomavirus Via N-Terminal Guanidinium Substitution” (Medchemcomm, 2016) are described below.

Calls of active or inactive are those of the source. No cut-off for these calls is given here.

Experiment [1] can be described thus: Binding affinity to HPV 18 CTTTGGCGCATATAA GGCGC LCR DNA (7585 to 7594 nucleotides) after 4 hrs by DNase I footprinting assay. The arrangement: species or system human papillomavirus 18. The procedure, abridged:
(§1)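 Kd values derived from DNase I footprinting of HPV18 LCR DNA, each run at least in triplicate. Sites are read as the polyamide binding block flanked by 5 nt on each side.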

Experiment [2] is described as follows: (§2) Binding affinity to HPV 18 CCTGG TATTAGTCAT TTTCC LCR DNA (7606 to 7615 nucleotides) after 4 hrs by DNase I footprinting assay. Details: species or system human papillomavirus 18. The procedure, abridged: as §1
Experiment [3] has as its system human papillomavirus 18. The description is as §2. The gist of the method: as §1
Experiment [4] relates to human papillomavirus 18. The experiment can be described thus: Binding affinity to HPV 18 5'-TAGTCATTTT-3' LCR DNA (7609 to 7618 nucleotides) after 4 hrs by DNase I footprinting assay. The gist of the method:
as §1

Experiment [5] relates to Human papillomavirus. The experiment can be described thus: Antiviral activity against HPV 18 infected in mouse 3T3 cells assessed as decrease in viral DNA after 48 hrs by qRT-PCR analysis. Type of experiment: functional, organism-based, human papillomavirus 18. Particulars: NIH3T3, 48 h. The procedure, abridged:
(§3)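 Assays run side by side over a range of polyamide concentrations for two days. Pseudo IC50 and IC90 are the polyamide concentrations that give a 50% or 90% drop in viral DNA.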

The subject of experiment [6] is Human papillomavirus. The experiment in a line: Antiviral activity against HPV 31 infected in mouse 3T3 cells assessed as decrease in viral DNA after 48 hrs by qRT-PCR analysis. Type of experiment: functional, organism-based, Human papillomavirus type 31. The note with it: NIH3T3, 48 h. The gist of the method:
as §3

A short description of experiment [7]: Binding affinity to HPV 18 ACATA TTTTGAACAA TTGGC LCR DNA (7559 to 7568 nucleotides) after 4 hrs by DNase I footprinting assay. Details: species or system human papillomavirus 18. The gist of the method:
as §1

The test system of experiment [8] is Human papillomavirus. The experiment in a line: Antiviral activity against HPV 16 infected in mouse 3T3 cells assessed as decrease in viral DNA after 48 hrs by qRT-PCR analysis. Type of experiment: functional, organism-based, Human papillomavirus 16. The note with it: NIH3T3, 48 h. The gist of the method:
as §3

The test system of experiment [9] is human papillomavirus 18. The experiment can be described thus: Binding affinity to HPV 18 CCT GGT ATTAG TCATT TTCCTG TCCAGGT LCR DNA (7619 to 7626 nucleotide) at 5 nM after 4 hrs by DNase I footprinting assay. The procedure, abridged:
as §1

Experiment [10] relates to human papillomavirus 18. The experiment can be described thus: Binding affinity to (7619 nucleotide) of HPV 18 CCT GGT ATTAG TCATT TTCCTG TCCAGGT LCR DNA at 5 nM after 4 hrs by DNase I footprinting assay. The procedure, abridged: as §1
The test system of experiment [11] is human papillomavirus 18. The experiment in a line: Binding affinity to HPV 18 CCT GG TATTAGTCATTTTCCTG TCCA G GT LCR DNA (7606 to 7615 nucleotide) at 50 nM after 4 hrs by DNase I footprinting assay. The gist of the method: as §1

For `CN(CCCN)CCCNC(=O)CCNC(=O)c1cc(NC(=O)c2cc(NC(=O)c3cc(NC(=O)c4cc(NC(=O)CCNC(=O)c5cc(NC(=O)c6cc(NC(=O)CCCNC(=O)c7cc(NC(=O)c8cc(NC(=O)c9cc(NC(=O)CCNC(=O)c%10cc(NC(=O)c%11cc(NC(=O)c%12nc(N=C(N)N)cn%12C)cn%11C)cn%10C)cn9C)cn8C)cn7C)cn6C)cn5C)cn4C)cn3C)cn2C)cn1C`, the Kd turned out to be 2.2 nM in experiment [1], 1 nM in experiment [2] and 1 nM in [7]. For the same compound, the result with human papillomavirus 18 [3], with human papillomavirus 18 [4] and in the experiment with human papillomavirus 18 [9] was Active. Moreover, the IC50 in the experiment on Human papillomavirus [5] is 200 nM; in the experiment on Human papillomavirus [6], 140 nM; in the experiment with Human papillomavirus [8], 100 nM. Further, the IC90 was found to be 900 nM in the experiment on Human papillomavirus [5], 800 nM with Human papillomavirus [6] and 380 nM in the experiment with Human papillomavirus [8].

In the case of `CN(CCCN)CCCNC(=O)CCNC(=O)c1cc(NC(=O)c2cc(NC(=O)c3cc(NC(=O)CCNC(=O)c4cc(NC(=O)c5cc(NC(=O)c6cc(NC(=O)CCNC(=O)c7cc(NC(=O)c8cc(NC(=O)CCNC(=O)c9cc(NC(=O)c%10cc(NC(=O)CCCNC(=O)c%11cc(NC(=O)c%12cc(NC(=O)c%13cc(NC(=O)CCNC(=O)c%14cc(NC(=O)c%15cc(NC(=O)c%16nccn%16C)cn%15C)cn%14C)cn%13C)cn%12C)cn%11C)cn%10C)cn9C)cn8C)cn7C)n(C)c6)n(C)c5)n(C)c4)n(C)c3)n(C)c2)n(C)c1`, the results for the IC50 with Human papillomavirus [5], with Human papillomavirus [6] and in the experiment on Human papillomavirus [8] were 56 nM, 30 nM and 36 nM, respectively. The figures for the IC90 in the experiment with Human papillomavirus [5], with Human papillomavirus [6] and in the experiment on Human papillomavirus [8] were 1500 nM, 510 nM and 350 nM, respectively.

Take `CN(CCCN)CCCNC(=O)CCNC(=O)c1cc(NC(=O)c2cc(NC(=O)c3cc(NC(=O)c4cc(NC(=O)CCNC(=O)c5cc(NC(=O)c6cc(NC(=O)CCCNC(=O)c7cc(NC(=O)c8cc(NC(=O)c9cc(NC(=O)CCNC(=O)c%10cc(NC(=O)c%11cc(NC(=O)c%12nccn%12C)cn%11C)cn%10C)cn9C)cn8C)cn7C)cn6C)cn5C)cn4C)cn3C)cn2C)cn1C`: the Kd came to 2.7 nM in experiment [1], 0.9 nM in experiment [2] and 0.9 nM in experiment [7]. In addition, the outcome with human papillomavirus 18 [3] and in the experiment with human papillomavirus 18 [4] was Active. The IC50 was 700 nM in the experiment on Human papillomavirus [5], 100 nM in the experiment with Human papillomavirus [6] and 100 nM in the experiment on Human papillomavirus [8]. The concentration for an effect of 90% (IC90) with Human papillomavirus [5] was more than 10000 nM; in the experiment on Human papillomavirus [6], 1000 nM; in the experiment on Human papillomavirus [8] it was 1100 nM.

`CN(CCCN)CCCNC(=O)CCNC(=O)c1cc(NC(=O)c2cc(NC(=O)c3cc(NC(=O)c4cc(NC(=O)CCNC(=O)c5cc(NC(=O)c6cc(NC(=O)CCCNC(=O)c7cc(NC(=O)c8cc(NC(=O)c9cc(NC(=O)CCNC(=O)c%10cc(NC(=O)c%11cc(NC(=O)c%12nc(N=C(N(C)C)N(C)C)cn%12C)cn%11C)cn%10C)cn9C)cn8C)cn7C)cn6C)cn5C)cn4C)cn3C)cn2C)cn1C`: in the experiment on human papillomavirus 18 [10], the result was inactive. The results for the Kd in [1], in experiment [2] and in experiment [7] were 3.2 nM, 1.2 nM and 1.1 nM, respectively. Further, the result in the experiment on human papillomavirus 18 [3] and in the experiment on human papillomavirus 18 [11] was Active. Besides, the IC50 in the experiment on Human papillomavirus [5] amounted to 200 nM; with Human papillomavirus [6], 130 nM; with Human papillomavirus [8] it was 300 nM. The figures for the concentration for an effect of 90% (IC90) in the experiment on Human papillomavirus [5], with Human papillomavirus [6] and in the experiment with Human papillomavirus [8] were more than 10000 nM, 900 nM and more than 10000 nM, respectively.
